Results on 16 compounds are retold here after ChEMBL document CHEMBL1127858, “Synthesis and evaluation of the anti-HIV activity of aza and deaza analogues of isoddA and their phosphates as prodrugs” (J Med Chem, 1994).

The subject of experiment [1] is MT4. Kind of experiment: Concentration required to reduce the viability of mock-infected MT-4 cells by 50% (4 days). It counts as functional. Conditions: Homo sapiens, MT4, 96 h. An outline of the steps: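 Mock-infected MT-4 cells (1 × 10⁴ per well) in RPMI with 10% FCS, exposed to a range of compound concentrations and incubated 4 days at 37 °C. Viable cells counted by MTT. CC50 is the dose cutting viability by 50%. Mean of three independent experiments. Cultures were checked periodically for mycoplasma.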

Experiment [2] has as its system MT4. In words: Effective concentration required to achieve 50% protection of MT-4 cells against cytopathic effect of HIV-1 (4 days). It counts as functional, cell-based. Conditions: Homo sapiens, MT4, 96 h. The method, boiled down: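 MT-4 cells (1 × 10⁴ per well, RPMI with 10% FCS) with various compound concentrations, infected with 100 CCID50 of HIV-1 IIIB from persistently infected H9/IIIB supernatant. After 4 days at 37 °C, viable cells read by MTT. EC50 is the dose giving 50% protection from virus cytopathicity. Mean of three independent experiments. Cytotoxicity run in parallel.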

Experiment [3] relates to MT4. In words: Effective concentration required to achieve 50% protection of MT-4 cells against cytopathic effect of HIV-2 (8 days). Conditions: Homo sapiens, MT4, 192 h. It counts as functional, cell-based. The method, boiled down:
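MT-4 cells (1 × 10⁴ per well, RPMI with 10% FCS) with various compound concentrations, infected with 100 CCID50 of HIV-2 CBL 20 from persistently infected CEM supernatant. Viable cells read by MTT. EC50 is the dose giving 50% protection from virus cytopathicity. Mean of three independent experiments.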

Experiment [4] is described as follows: Ratio of CC50 value that of EC50 value(HIV-1). It counts as functional. An outline of the steps: (§1)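 Selectivity index as the CC50/EC50 ratio. CC50 comes from mock-infected MT-4 viability by MTT. EC50 comes from MTT-measured protection of MT-4 cells infected with 100 CCID50 of HIV-1 IIIB or HIV-2 CBL 20. Data are means of three experiments.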
The nature of experiment [5]: Ratio of CC50 value that of EC50 value(HIV-2). It counts as functional. An outline of the steps:
as §1

In turn, `COC(=O)C(C)NP(=O)(OCC1CC(n2nnc3c(N)ncnc32)CO1)Oc1ccccc1` (configuration not stated) gave a 50% cytotoxic concentration (CC50) in experiment [1] of 146 µM. Also, the values for the EC50 in experiment [2] and in experiment [3] were 17 µM and 105 µM, respectively. Besides, the Ratio turned out to be 8.5 in experiment [4] and 1.4 in experiment [5].

`COC(=O)C(C)NP(=O)(OCC1CC(n2cnc3c(N)ncnc32)CO1)Oc1ccccc1` (configuration not stated) had a CC50 in experiment [1] of 2.9 µM. The concentration giving a half-maximal response (EC50) in experiment [2] was 0.06 µM; in experiment [3], 0.04 µM. For the same compound, the Ratio in experiment [4] came out at 48; in experiment [5] it was 65.

As for `Nc1ncnc2c1ncn2[C@H]1CO[C@@H](CO)C1`, the CC50 in experiment [1] is above 425 µM. Further, the EC50 in experiment [2] stood at 21 µM; in experiment [3] it was 32 µM. The values for the Ratio in experiment [4] and in experiment [5] were above 20 and above 13, respectively.

Turning to `Nc1ncnc2c1ncn2C1COC(COP(=O)(OCC(Cl)(Cl)Cl)OCC(Cl)(Cl)Cl)C1` (configuration not stated), the CC50 in experiment [1] was at least 173 µM. In addition, the 50% effective concentration (EC50) is 87 µM in experiment [2] and above 173 µM in experiment [3]. Moreover, the Ratio in experiment [4] is above 2.

For the compound `Nc1ncnc2c1nnn2C1COC(COP(=O)(OCC(Cl)(Cl)Cl)OCC(Cl)(Cl)Cl)C1` (configuration not stated), it took 92 µM to reach half-maximal cytotoxicity in experiment [1] (CC50). The EC50 in experiment [2] and in experiment [3] was above 92 µM throughout.

Compound `Nc1nccc2c1nnn2C1COC(COP(=O)(OCC(Cl)(Cl)Cl)OCC(Cl)(Cl)Cl)C1` (configuration not stated) gave a cytotoxic concentration (CC50) in experiment [1] above 173 µM. Besides, the EC50 in experiment [2] and in experiment [3] was above 173 µM each time.

For the compound `Nc1nccc2c1ncn2C1COC(CO)C1` (configuration not stated), the CC50 in experiment [1] was above 425 µM. The EC50 in experiment [2] and in experiment [3] was above 425 µM in each case.

In the case of `Cc1cn([C@H]2C[C@H](N=[N+]=[N-])[C@@H](CO)O2)c(=O)[nH]c1=O` [ZIDOVUDINE], the 50% cytotoxic concentration (CC50) in experiment [1] is above 80 µM. Moreover, the EC50 came to 0.01 µM in experiment [2] and 0.04 µM in experiment [3].

In experiment [1], `Nc1ccnc2c1nnn2C1COC(CO)C1` (configuration not stated) registered a half-maximal cytotoxic concentration (CC50) above 425 µM. Moreover, the EC50 in experiment [2] and in experiment [3] was above 425 µM throughout.

For the compound `Nc1nccc2c1nnn2C1COC(CO)C1` (configuration not stated), the CC50 in experiment [1] was above 425 µM. For the same compound, the EC50 in experiment [2] and in experiment [3] was above 425 µM throughout.

In experiment [1], `Nc1ncnc2c1nnn2C1COC(CO)C1` (configuration not stated) came in with a CC50 above 425 µM. Also, the concentration giving a half-maximal response (EC50) in experiment [2] and in experiment [3] was above 425 µM each time.

`O=c1[nH]cnc2c1ncn2[C@H]1CC[C@@H](CO)O1` [DIDANOSINE] showed a 50% cytotoxic concentration (CC50) in experiment [1] above 425 µM. The EC50 in experiment [2] came out at 10 µM; in experiment [3], 11 µM. In addition, the Ratio was above 42 in experiment [4] and above 38 in experiment [5].

`Nc1ccnc2c1nnn2C1COC(COP(=O)(OCC(Cl)(Cl)Cl)OCC(Cl)(Cl)Cl)C1` (configuration not stated): the 50% cytotoxic concentration (CC50) in experiment [1] was above 100 µM. Also, the concentration giving a half-maximal response (EC50) in experiment [2] and in experiment [3] was above 100 µM throughout.

In experiment [1], `Nc1ccnc2c1ncn2C1COC(CO)C1` (configuration not stated) registered a half-maximal cytotoxic concentration (CC50) above 425 µM. The EC50 in experiment [2] and in experiment [3] was above 425 µM each time.

Compound `Nc1ccnc2c1ncn2C1COC(COP(=O)(OCC(Cl)(Cl)Cl)OCC(Cl)(Cl)Cl)C1` (configuration not stated) yielded a CC50 in experiment [1] above 100 µM. Besides, the 50% effective concentration (EC50) in experiment [2] and in experiment [3] was above 100 µM in each case.

For `Nc1nccc2c1ncn2C1COC(COP(=O)(OCC(Cl)(Cl)Cl)OCC(Cl)(Cl)Cl)C1` (configuration not stated), in experiment [1], the midpoint of cytotoxicity, the CC50, lay at 34 µM. For the same compound, the EC50 in experiment [2] and in experiment [3] was above 34 µM each time.
